Results published in ChEMBL document CHEMBL1141909, “3-Arylidene-1-(4-nitrophenylmethylene)-3,4-dihydro-1H-naphthalen-2-ones and related compounds displaying selective toxicity and reversal of multidrug resistance in neoplastic cells” (2005).

How the values were obtained:
[1] = Concentration for 50% cytotoxicity towards nonmalignant cells expressed in HPLF normal periodontal ligament fibroblasts; settings: Homo sapiens
[2] = Effect of compound on multidrug resistance in colon320 neoplasm cells at 4 ug/ml concentration; expressed as fluorescence activity ratio (treated/untreated cells); type: functional, Homo sapiens
[3] = tested on: HSC-3; test: Concentration for 50% cytotoxicity towards malignant cells expressed in HSC-3 neoplastic cell line; type: functional; settings: Homo sapiens
In short: (§1)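 Human oral squamous carcinoma HSC-2 and HSC-3 and submandibular gland carcinoma HSG cells were grown in DMEM with 10% heat-inactivated FBS. Near-confluent cells were exposed to various compound concentrations for 24 h. Viable cells were read by MTT (absorbance of stained lysate at 540). CC50 came from dose-response curves as the mean of duplicates.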

[4] = Concentration for 50% cytotoxicity towards nonmalignant cells expressed in HPC normal pulp cells; settings: Homo sapiens
[5] = tested on: HL-60; test: Concentration for 50% cytotoxicity towards malignant cells expressed in HL-60 neoplastic cell line; type: functional; settings: Homo sapiens
In short: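 Human promyelocytic leukaemia HL-60 cells were grown in RPMI1640 with 10% FBS and exposed to various compound concentrations for 24 h. Viable cell number was counted by trypan blue exclusion. CC50 was taken from dose-response curves, mean of duplicate determinations.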

[6] = Concentration for 50% cytotoxicity towards malignant cells expressed in HSG neoplastic cell line; type: functional; settings: Homo sapiens
In short: as §1

[7] = Concentration for 50% cytotoxicity towards nonmalignant cells expressed in HGF normal gingival fibroblasts; settings: Homo sapiens
[8] = Effect of compound on multidrug resistance in murine L-5178 cells at 4 ug/ml concentration; expressed as fluorescence activity ratio (treated/untreated cells); type: functional, Mus musculus
[9] = Effect of compound on multidrug resistance in murine L-5178 cells at 40 ug/ml concentration; expressed as fluorescence activity ratio (treated/untreated cells); type: functional, Mus musculus
[10] = Concentration for 50% cytotoxicity towards malignant cells expressed in HSC-2 neoplastic cell line; type: functional; settings: Homo sapiens
In short: as §1

[11] = Selectivity index of compound towards human malignant cell lines; type: functional
[12] = Effect of compound on multidrug resistance in colon320 neoplasm cells at 40 ug/ml concentration; expressed as fluorescence activity ratio (treated/untreated cells); type: functional, Homo sapiens
[13] = Effect of compound on multidrug resistance in murine L-5178 cells at 10 ug/ml concentration; expressed as fluorescence activity ratio (treated/untreated cells); type: functional, Mus musculus

Row | Compound | CC50 [1] [µM] | Effect [2] | CC50 [3] [µM] | CC50 [4] [µM] | CC50 [5] [µM] | CC50 [6] [µM] | CC50 [7] [µM] | Effect [8] | Effect [9] | CC50 [10] [µM] | SI [11] | Effect [12] | Effect [13]
1 | COc1cc(/C=C2\CC/C(=C\c3ccc([N+](=O)[O-])cc3)C2=O)cc(OC)c1OC | > 400 | 1.96 | > 400 | > 400 | > 400 | > 400 | > 400 | 3.06 | 6.62 | > 400 | ~1 | 1.28 | 
2 | COc1ccc(/C=C2\CCC/C(=C\c3ccc([N+](=O)[O-])cc3)C2=O)cc1OC | 95 | 6.12 | 4.4 | 82 | 4.3 | 13 | 53 | 20.4 | 47.3 | 2.3 | 13 | 4.62 | 
3 | O=C1/C(=C/c2ccc(O)cc2)CCC/C1=C\c1ccc([N+](=O)[O-])cc1 | > 400 | 1.15 | 13 | > 400 | 4.4 | > 400 | > 400 | 0.94 | 0.97 | 8.1 | ~3.8 | 0.6 | 
4 | COc1cc(/C=C2\Cc3ccccc3/C(=C\c3ccc([N+](=O)[O-])cc3)C2=O)cc(OC)c1OC | > 400 | 10.9 | 2.9 | > 400 | 0.55 | 3 | > 400 | 134 | 120 | 0.55 | > 229 | 13 | 
5 | COc1cc(/C=C2/C(=O)/C(=C/c3ccc([N+](=O)[O-])cc3)c3ccccc32)cc(OC)c1OC | > 400 |  | > 400 | 153 | 318 | > 400 | 89 |  |  | 221 | ~0.6 |  | 
6 | O=C1/C(=C/c2ccc(Cl)cc2)CCC/C1=C\c1ccc([N+](=O)[O-])cc1 | 332 | 0.6 | 4.6 | 345 | 4.1 | 15 | 191 | 1.16 | 0.94 | 1.5 | 46 | 0.53 | 
7 | COc1cc(/C=C2\CCC/C(=C\c3ccc([N+](=O)[O-])cc3)C2=O)ccc1O | 171 | 1.98 | 5.2 | > 400 | 3.4 | 11 | 165 | 1.5 | 0.83 | 2.8 | > 44 | 1.13 | 
8 | COc1ccc(/C=C2\Cc3ccccc3/C(=C\c3ccc([N+](=O)[O-])cc3)C2=O)cc1OC | > 400 | 7.19 | 4.2 | > 400 | 0.56 | 4.4 | > 400 | 44.1 | 55.9 | 0.92 | > 159 | 11.4 | 
9 | O=C1/C(=C/c2ccc(O)cc2)Cc2ccccc2/C1=C\c1ccc([N+](=O)[O-])cc1 | 75 | 1.99 | 14 | 113 | 2.5 | 11 | 85 | 135 | 39.3 | 5.2 | 12 | 11.7 | 
10 | COc1cc(/C=C2\Cc3ccccc3/C(=C\c3ccc([N+](=O)[O-])cc3)C2=O)ccc1O | 21 | 3.38 | 3.8 | 83 | 0.95 | 5.8 | 33 | 51.8 | 123 | 1.45 | 15 | 6.2 | 
11 | O=C1/C(=C/c2ccc([N+](=O)[O-])cc2)CCC/C1=C\c1ccc2c(c1)OCO2 | 330 | 0.67 | 189 | 391 | > 400 | > 400 | > 400 | 0.91 | 1.23 | 308 | ~1.2 | 0.59 | 
12 | COc1ccc(/C=C2\CCC/C(=C\c3ccc([N+](=O)[O-])cc3)C2=O)cc1 | > 400 | 0.5 | > 400 | > 400 | > 400 | > 400 | > 400 | 0.76 | 0.82 | > 400 | ~1 | 0.58 | 
13 | COc1cc(/C=C2\CCC/C(=C\c3ccc([N+](=O)[O-])cc3)C2=O)cc(OC)c1OC | 378 | 7.43 | 4.7 | 347 | 1.1 | 8.3 | 336 | 15.6 | 75.1 | 0.76 | 95 | 4.38 | 
14 | COc1ccc(/C=C2\Cc3ccccc3/C(=C\c3ccc([N+](=O)[O-])cc3)C2=O)cc1 | > 400 | 2.22 | 32 | > 400 | 4.4 | 47 | > 400 | 4.36 | 7.68 | 11 | > 17 | 4.3 | 
15 | O=C1/C(=C/c2ccc3c(c2)OCO3)Cc2ccccc2/C1=C\c1ccc([N+](=O)[O-])cc1 | > 400 | 1.95 | 7.6 | > 400 | 2.2 | 5 | > 400 | 3.27 | 3.87 | 2.6 | > 92 | 2.27 | 
16 | COc1ccc(/C=C2\CC/C(=C\c3ccc([N+](=O)[O-])cc3)C2=O)cc1 | > 400 | 0.63 | > 400 | > 400 | > 400 | > 400 | > 400 | 0.59 | 0.69 | 63 | ~1.3 | 0.37 | 
17 | COc1cccc2c1C(=O)c1c(O)c3c(c(O)c1C2=O)C[C@@](O)(C(=O)CO)C[C@@H]3O[C@H]1C[C@H](N)[C@H](O)[C@H](C)O1 [DOXORUBICIN] | > 400 |  | 2.9 | 414 | 0.47 | 1.9 | 233 |  |  | 0.68 | > 235 |  | 
18 | COc1ccc(CCN(C)CCCC(C#N)(c2ccc(OC)c(OC)c2)C(C)C)cc1OC (configuration not stated) [VERAPAMIL] |  |  |  |  |  |  |  |  |  |  |  |  | 38.2
